Measured values gathered from unrelated publications.
Compare with care: the assays were run in different laboratories.
Target: Mitogen-activated protein kinase 7 (MAPK7, Homo sapiens, UniProt Q13164)

| Structure (SMILES) | read-out | technique | concentration | remaining binding [%] |
| --- | --- | --- | --- | --- |
| O=C(NCCCN1CCOCC1)c1ccc(Nc2nccc(-c3cc4ccccc4s3)n2)cc1 | binding | competition with immobilised ligand | 1 µM | 87 |
| CN(C)C(=O)Cn1cc(-c2nc([C@@](C)(c3ccc(-c4cnc(N)nc4)cc3)C3CC3)no2)cn1 | cell-free assay | competition with immobilised ligand | 1 µM | 90 |
| CN(c1nccc(-c2cnn3ncccc23)n1)C1CC1 | binding | – | 1 µM | 100 |
| CN([C@@H]1CCc2c(CC(=O)O)c3cc(S(C)(=O)=O)ccc3n2C1)S(=O)(=O)c1ccc(F)cc1 | cell-free assay | competition with immobilised ligand | 1 µM | 96 |
| Nc1ncc2c(n1)-c1c([nH]c3ccc(C#CC4CC4)cc13)CCCC2 | binding | competition with immobilised ligand | 1 µM | 85 |
| CN([C@@H]1CCc2c(CC(=O)O)c3ccccc3n2C1)S(=O)(=O)c1ccc(F)cc1 | cell-free assay | competition with immobilised ligand | 1 µM | 100 |
| C[C@@H](c1ccc(-n2cnc3c(N)ncnc32)cc1)N1CCc2nn(C)c(Cc3ccccc3)c2C1=O | binding | competition with immobilised ligand | 0.1 µM | 89 |
| C=CC(=O)N1CCC(C(=O)NCC(=O)N2CCN(c3nc(-c4cnc(N)nc4C(F)F)nc(N4CCOCC4)n3)CC2)CC1 | binding | competition with immobilised ligand | 1 µM | 100 |
| c1cncc(-c2cccc(Nc3nccc(NC4CCCCC4)n3)c2)c1 | binding | competition with immobilised ligand | 10 µM | 92 |
| COc1cnc(Nc2cccc(S(N)(=O)=O)c2)nc1N1CCN(c2ccccc2)CC1 | binding | competition with immobilised ligand | 1 µM | 100 |
| O=C(c1ccc(Nc2ncc(Cl)c(-c3ccc(Cl)s3)n2)cc1)N1CCC(N2CCCC2)CC1 | binding | competition with immobilised ligand | 1 µM | 7.1 |
| CN(C)c1nccc(-c2cnc3ncccn23)n1 | binding | – | 1 µM | 92 |
| O=C(c1ccc(Nc2nccc(-c3cc4ccccc4s3)n2)cc1)N1CCC(N2CCCC2)CC1 | binding | competition with immobilised ligand | 1 µM | 100 |
| Cc1cnn2ncc(-c3ccnc(N(C)C)n3)c2c1 | binding | – | 1 µM | 96 |
| Cc1noc([C@H]2C[C@@H](c3ccc(C(F)(F)F)cc3)CN(C(=O)N3CCS(=O)(=O)C3)C2)n1 | cell-free assay | competition with immobilised ligand | 1 µM | 87 |
| COc1ccnn2ncc(-c3ccnc(N(C)C)n3)c12 | binding | – | 1 µM | 100 |
| CN(c1ccnc(CNc2nc(Nc3ccc4c(c3)CC(=O)N4)ncc2C(F)(F)F)n1)S(C)(=O)=O | cell-free assay | competition with immobilised ligand | 1 µM | 78 |
| N[C@@H]1CCN(c2nccc(-c3cnn4ncccc34)n2)C1 | binding | – | 1 µM | 100 |
| CS(=O)(=O)N1CCCC(NC(=O)[C@H](CCC2CCCCC2)NC(=O)c2ccc(CNC(=O)c3cnc4ccccn34)cc2)C1 (some centres unmarked) | cell-free assay | competition with immobilised ligand | 0.1 µM | 94 |
| CN(CCCC(F)(F)F)c1nccc(-c2cnn3ncccc23)n1 | binding | – | 1 µM | 100 |
| COc1cc(C(=O)N2CCC(N3CCN(C)CC3)CC2)ccc1Nc1ncc2c(n1)N(C)c1ccccc1C(=O)N2C | binding | competition with immobilised ligand | 10 µM | 0.05 |
| C[C@H]1CCN(c2nccc(-c3cnn4ncccc34)n2)C1 | binding | – | 1 µM | 93 |
| O=C(Nc1c[nH]nc1C(=O)NC1CCNCC1)c1cc(F)cc(F)c1 | binding | competition with immobilised ligand | 1 µM | 83 |
